The test system of one data set is Aspergillus niger. Put plainly: Antifungal activity against Aspergillus niger BKMF-1119 measured every 24 hrs for 14 days by conventional dilution method. It is filed as functional. The method in brief:
(§1)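 Dilution assay in Sabouraud dextrose broth, inoculum 2 × 10^3–4 cfu/ml. MIC is the lowest concentration with no visible growth after 14 days of incubation. Run alongside a positive growth control and standard drug controls. Tests in duplicate, repeated twice.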

The subject of data set [1] is Escherichia coli. The data set is described as follows: Antibacterial activity against Escherichia coli F-50 measured every 24 hrs for 5 days by conventional dilution method. In kind it is functional. The method in brief: (§2)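 Broth dilution in nutrient broth, inoculum 3 × 10⁵ cfu/ml. MIC is the lowest concentration showing no growth, read visually every 24 h over 5 days. Run alongside a positive growth control and standard drug controls. Tests in duplicate, repeated twice.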

For another data set, the system named is Candida albicans. Put plainly: Antifungal activity against Candida albicans 885-653 measured every 24 hrs for 14 days by conventional dilution method. In kind it is functional. The method in brief: as §1
For data set [2], the system named is Trichophyton mentagrophytes. Put plainly: Antifungal activity against Trichophyton mentagrophytes measured every 24 hrs for 14 days by conventional dilution method. In kind it is functional. In short, it runs like this: as §1
The test system of data set [3] is Pseudomonas aeruginosa. The data set is described as follows: Antibacterial activity against Pseudomonas aeruginosa 9027 measured every 24 hrs for 5 days by conventional dilution method. In kind it is functional. The method in brief: as §2
Data set [4] deals with Bacillus cereus. Put plainly: Antibacterial activity against Bacillus cereus 8035 measured every 24 hrs for 5 days by conventional dilution method. It is filed as functional. In short, it runs like this: as §2
The subject of data set [5] is Staphylococcus aureus. The data set is described as follows: Antibacterial activity against Staphylococcus aureus 209p measured every 24 hrs for 5 days by conventional dilution method. In kind it is functional. In short, it runs like this: as §2
Data set [6] can be described thus: Acute toxicity in ip dosed mouse. In kind it is organism-based. To be noted: in vivo. The method in brief: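 Mice; each compound given at 5 dose levels, 10 animals per dose (n = 50 per compound). Animals observed for 72 h; toxicity expressed as average lethal dose (LD50) calculated from mortality across dose groups.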
In data set [7] the test system is Escherichia coli. Put plainly: Bactericidal activity against Escherichia coli F-50 after 4 hrs. It is filed as functional. The following applies: F-50, 4 h. In short, it runs like this:
(§3)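 Tubes contained 1 mL test compound in nutrient agar, 5 to 500 per ml. Bacteria in normal saline broth (3 × 10⁵ cfu/ml, 1 mL) were added and held 4 h, then transferred onto meal-peptone agar plates and incubated at 37 °C. MBC is the dilution giving total cell death.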

Data set [8] relates to Staphylococcus aureus. Put plainly: Bactericidal activity against Staphylococcus aureus 209p after 4 hrs. In kind it is functional. The method in brief:
as §3

Data set [9] has as its system Bacillus cereus. The data set is described as follows: Bactericidal activity against Bacillus cereus 8035 after 4 hrs. It is filed as functional. The following applies: Bacillus cereus, 8035, 4 h. The method in brief: as §3
Data set [10] deals with Pseudomonas aeruginosa. The data set is described as follows: Bactericidal activity against Pseudomonas aeruginosa 9027 after 4 hrs. In kind it is functional. The following applies: Pseudomonas aeruginosa, 9027, 4 h. In short, it runs like this:
as §3

≈ marks a conversion by molar mass, not a printed value.

The term MIC denotes the smallest concentration in the dilution series that meets the test's criterion for growth inhibition. As usually defined, the LD50 is the dose at which mortality reaches 50%. As to `CCCCCC[n+]1cccc(-c2nc(-c3ccccc3)c3c(=O)[nH]c4ccccc4n23)c1.[Br-]`, the MIC is more than 500 µg/mL against Aspergillus niger; more than 500 µg/mL in the data set on Escherichia coli [1]; 250 µg/mL against Candida albicans; more than 500 µg/mL in data set [2]; more than 500 µg/mL with Pseudomonas aeruginosa [3]; 125 µg/mL in the data set with Bacillus cereus [4]. The compound also had an MIC in the data set on Staphylococcus aureus [5] of 62.5 µg/mL. In addition, the LD50 in [6] amounted to 75.8 mg/kg.
Broadly, the MBC is the lowest tested concentration that kills the bacteria rather than only halting them. Low values mean more potent killing, high ones less potent killing. Regarding `O=C(O)c1cn(C2CC2)c2cc(N3CCNCC3)c(F)cc2c1=O` [CIPROFLOXACIN], the MBC with Escherichia coli [7] is 0.5 µg/mL (≈ 1.51 µM); in the data set with Staphylococcus aureus [8], 0.25 µg/mL (≈ 0.754 µM); against Bacillus cereus [9] it was 0.25 µg/mL (≈ 0.754 µM); against Pseudomonas aeruginosa [10], 0.5 µg/mL (≈ 1.51 µM). Moreover, the MIC against Bacillus cereus [4] and in the data set on Staphylococcus aureus [5] was 0.25 µg/mL (≈ 0.754 µM) in each case.
Turning to `O=c1[nH]c2ccccc2n2c(-c3ccc[n+](Cc4ccccc4)c3)nc(-c3ccccc3)c12.[Cl-]`, the MIC is more than 500 µg/mL in the data set on Aspergillus niger; more than 500 µg/mL with Escherichia coli [1]; 62.5 µg/mL in the data set on Candida albicans; 500 µg/mL in data set [2]; more than 500 µg/mL against Pseudomonas aeruginosa [3]; 125 µg/mL in the data set with Bacillus cereus [4]. This compound also showed an MIC against Staphylococcus aureus [5] of 31.3 µg/mL. Besides, the LD50 in [6] was found to be 65.7 mg/kg.
In the case of `CCCn1c(=O)c2c(-c3ccccc3)nc(-c3ccc[n+](Cc4ccccc4)c3)n2c2ccccc21.[Cl-]`, the MIC against Aspergillus niger is more than 500 µg/mL; against Escherichia coli [1] it was more than 500 µg/mL; against Candida albicans, more than 500 µg/mL; in [2], more than 500 µg/mL; against Pseudomonas aeruginosa [3], more than 500 µg/mL; in the data set on Bacillus cereus [4], 125 µg/mL. For the same compound, in the data set with Staphylococcus aureus [5], it took 62.5 µg/mL to inhibit growth (MIC).
Turning to `Cl.O=c1[nH]c2ccccc2n2c(-c3cccnc3)nc(-c3ccccc3)c12`, the MIC (against Aspergillus niger; against Escherichia coli [1]; in the data set with Candida albicans; in data set [2]; in the data set on Pseudomonas aeruginosa [3]; against Bacillus cereus [4]) was more than 500 µg/mL throughout. This compound had an MIC against Staphylococcus aureus [5] of more than 500 µg/mL.
For `Cl.O=c1[nH]c2ccccc2n2c(-c3ccccn3)nc(-c3ccccc3)c12`, the MIC (in the data set with Aspergillus niger; against Escherichia coli [1]; against Candida albicans; in data set [2]; in the data set on Pseudomonas aeruginosa [3]; in the data set on Bacillus cereus [4]) was more than 500 µg/mL each time. In the data set on Staphylococcus aureus [5], this compound returned an MIC of more than 500 µg/mL.
Turning to `CCCCCCCCCCCCCCCCCCn1c(=O)c2c(-c3ccccc3)nc(-c3ccc[n+](Cc4ccccc4)c3)n2c2ccccc21.[Cl-]`, the MIC (in the data set with Aspergillus niger; against Escherichia coli [1]; against Candida albicans; in data set [2]; in the data set on Pseudomonas aeruginosa [3]; with Bacillus cereus [4]) was more than 500 µg/mL in each case. In addition, the MIC with Staphylococcus aureus [5] amounted to 500 µg/mL.
Consider `CCCCCCn1c(=O)c2c(-c3ccccc3)nc(-c3ccc[n+](Cc4cccc(C[n+]5cccc(-c6nc(-c7ccccc7)c7c(=O)n(CCCCCC)c8ccccc8n67)c5)c4)c3)n2c2ccccc21.[Br-].[Br-]`, for which the MIC against Aspergillus niger was more than 500 µg/mL; in the data set on Escherichia coli [1], more than 500 µg/mL; with Candida albicans, 15.6 µg/mL; in data set [2] it was more than 500 µg/mL; against Pseudomonas aeruginosa [3], more than 500 µg/mL; with Bacillus cereus [4] it was 62.5 µg/mL. For the same compound, the MIC with Staphylococcus aureus [5] turned out to be 12.5 µg/mL.
Turning to `CCCCCCCCCn1c(=O)c2c(-c3ccccc3)nc(-c3ccc[n+](CCCCCC)c3)n2c2ccccc21.[I-]`, the MIC is more than 500 µg/mL with Aspergillus niger; more than 500 µg/mL against Escherichia coli [1]; 25 µg/mL in the data set with Candida albicans; more than 500 µg/mL in [2]; more than 500 µg/mL in the data set with Pseudomonas aeruginosa [3]; 125 µg/mL against Bacillus cereus [4]. The compound also had an MIC against Staphylococcus aureus [5] of 62.5 µg/mL.
Consider `CCCC[n+]1cccc(-c2nc(-c3ccccc3)c3c(=O)[nH]c4ccccc4n23)c1.[I-]`, for which the MIC (against Aspergillus niger; with Escherichia coli [1]; in the data set with Candida albicans; in data set [2]; in the data set on Pseudomonas aeruginosa [3]; with Bacillus cereus [4]) was more than 500 µg/mL each time. The compound also yielded an MIC in the data set with Staphylococcus aureus [5] of 500 µg/mL. In addition, in data set [6], the LD50 came to 63.2 mg/kg.
Consider `Cc1nc(-c2ccc[n+](Cc3ccccc3)c2)n2c1c(=O)[nH]c1ccccc12.[Cl-]`, for which the MIC (in the data set on Aspergillus niger; against Escherichia coli [1]; against Candida albicans; in data set [2]; against Pseudomonas aeruginosa [3]; in the data set with Bacillus cereus [4]) was more than 500 µg/mL each time. In the data set with Staphylococcus aureus [5], 500 µg/mL was the least that counted as inhibitory (MIC).

(Values after ChEMBL document CHEMBL2407024, “Antimicrobial activity of imidazo[1,5-a]quinoxaline derivatives with pyridinium moiety” (Eur J Med Chem, 2013).)
